Source: ChEMBL document CHEMBL4138227, “Identification of an oxime-containing C-glucosylarene as a potential inhibitor of sodium-dependent glucose co-transporter 2” (Eur J Med Chem, 2018)
pEC50: −log10 of the molar value.

Legend:
[1] = target: T1, Sodium/glucose cotransporter 2 (Homo sapiens, UniProt P31639); test: Inhibition of human SGLT2 expressed in CHO cells assessed as reduction in [14C]AMG uptake after 1 hr by microbeta counting method; type: cell-based
T1 sequence (P31639 whole entry): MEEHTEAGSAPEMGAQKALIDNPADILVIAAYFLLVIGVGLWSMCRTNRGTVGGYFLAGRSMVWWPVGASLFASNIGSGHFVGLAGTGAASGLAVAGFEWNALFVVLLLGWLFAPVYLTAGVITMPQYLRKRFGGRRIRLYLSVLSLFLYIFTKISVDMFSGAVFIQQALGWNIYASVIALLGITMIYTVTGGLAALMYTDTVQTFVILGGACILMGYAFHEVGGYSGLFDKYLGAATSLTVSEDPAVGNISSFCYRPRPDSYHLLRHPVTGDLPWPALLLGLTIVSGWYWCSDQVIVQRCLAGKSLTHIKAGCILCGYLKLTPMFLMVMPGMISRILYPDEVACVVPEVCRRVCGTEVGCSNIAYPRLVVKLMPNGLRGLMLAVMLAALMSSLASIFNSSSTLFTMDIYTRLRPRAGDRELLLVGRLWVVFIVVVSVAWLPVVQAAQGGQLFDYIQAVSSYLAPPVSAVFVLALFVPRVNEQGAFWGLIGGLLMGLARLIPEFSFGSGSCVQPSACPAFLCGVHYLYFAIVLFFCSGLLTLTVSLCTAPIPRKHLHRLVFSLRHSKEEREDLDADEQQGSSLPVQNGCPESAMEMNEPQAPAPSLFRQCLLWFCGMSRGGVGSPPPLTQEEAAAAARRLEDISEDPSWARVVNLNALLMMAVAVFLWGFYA
Procedure, shortened: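 CHO cells stably expressing human SGLT2 (or SGLT1); inhibition of sodium-dependent uptake of [14C]α-methyl-D-glucopyranoside measured; EC50 from at least two independent experiments, each in triplicate.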

[2] = Clearance in Sprague-Dawley rat at 0.9 mg/kg, iv; type: ADME, organism-based; conditions: in vivo
[3] = Elimination half life in Sprague-Dawley rat at 0.9 mg/kg, iv; type: ADME, organism-based; conditions: in vivo, read-out: beta t1/2 (converted)
[4] = AUC (0 to infinity) in Sprague-Dawley rat at 0.9 mg/kg, iv; type: ADME, organism-based; set-up: dose 0.9 mg/kg, route intravenous, time infinity; conditions: in vivo
Procedure, shortened: (§1)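 Rats got a single intravenous or oral dose, with 3 animals per route. Pharmacokinetic parameters were derived, including T1/2, clearance, Vss, Cmax, Tmax, AUC(0-inf) and oral bioavailability (F).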

[5] = Volume of distribution at steady state in Sprague-Dawley rat at 0.9 mg/kg, iv; type: ADME, organism-based; conditions: in vivo, read-out: Vdss
[6] = Volume of distribution at steady state in Sprague-Dawley rat at 1 mg/kg, iv; type: ADME, organism-based; conditions: in vivo, read-out: Vdss
[7] = Elimination half life in Sprague-Dawley rat at 1 mg/kg, po; type: ADME, organism-based; conditions: in vivo, read-out: beta t1/2 (converted)
[8] = Cmax in Sprague-Dawley rat at 1 mg/kg, po; type: ADME, organism-based; set-up: dose 1 mg/kg, route oral; conditions: in vivo
[9] = Elimination half life in Sprague-Dawley rat at 1 mg/kg, iv; type: ADME, organism-based; conditions: in vivo, read-out: beta t1/2 (converted)
[10] = Clearance in Sprague-Dawley rat at 1 mg/kg, iv; type: ADME, organism-based; conditions: in vivo
[11] = Tmax in Sprague-Dawley rat at 1 mg/kg, po; type: ADME, organism-based; conditions: in vivo
[12] = AUC (0 to infinity) in Sprague-Dawley rat at 1 mg/kg, po; type: ADME, organism-based; set-up: dose 1 mg/kg, time infinity, route oral; conditions: in vivo; procedure, shortened: as §1
[13] = Oral bioavailability in Sprague-Dawley rat at 1 mg/kg; type: ADME, organism-based; conditions: in vivo
[14] = AUC (0 to infinity) in Sprague-Dawley rat at 1 mg/kg, iv; type: ADME, organism-based; set-up: dose 1 mg/kg, time infinity, route intravenous; conditions: in vivo; procedure, shortened: as §1

SMILES	pEC50 [1]	further results
CCOc1ccc(Cc2cc([C@@H]3O[C@H](/C=N/Nc4ccccc4[N+](=O)[O-])[C@@H](O)[C@H](O)[C@H]3O)ccc2Cl)cc1	6.34	
CCOc1ccc(Cc2cc([C@@H]3O[C@H](/C=N/OCCO)[C@@H](O)[C@H](O)[C@H]3O)ccc2Cl)cc1	6.71	
C#CCO/N=C/[C@H]1O[C@@H](c2ccc(Cl)c(Cc3ccc(OCC)cc3)c2)[C@H](O)[C@@H](O)[C@@H]1O	6.37	
CCOc1ccc(Cc2cc([C@@H]3O[C@H](/C=N/NC(=O)c4ccco4)[C@@H](O)[C@H](O)[C@H]3O)ccc2Cl)cc1	6.52	
CCOc1ccc(Cc2cc([C@@H]3O[C@H](/C=N/OCCOC)[C@@H](O)[C@H](O)[C@H]3O)ccc2Cl)cc1	6.17	
CCOc1ccc(Cc2cc([C@@H]3O[C@H](/C=N/Nc4nc5ccccc5s4)[C@@H](O)[C@H](O)[C@H]3O)ccc2Cl)cc1	6.69	
CCOc1ccc(Cc2cc([C@@H]3O[C@H](/C=N/NC(=O)c4cccs4)[C@@H](O)[C@H](O)[C@H]3O)ccc2Cl)cc1	6.76	
CCOc1ccc(Cc2cc([C@@H]3O[C@H](CNNc4ccc([N+](=O)[O-])cc4)[C@@H](O)[C@H](O)[C@H]3O)ccc2Cl)cc1	6.68	
CCOc1ccc(Cc2cc([C@@H]3O[C@H](/C=N/OCc4ccccc4)[C@@H](O)[C@H](O)[C@H]3O)ccc2Cl)cc1	5.65	

Molecules with a higher pEC50 [1], results first:

pEC50 [1]	SMILES	further results
6.89	CCOc1ccc(Cc2cc([C@@H]3O[C@H](/C=N/NC(=O)c4ccccc4)[C@@H](O)[C@H](O)[C@H]3O)ccc2Cl)cc1	clearance [2]: 75.7 mL/min/kg; half-life [3]: 0.36 h; AUC(0-inf) [4]: 206 ng·h/mL; Vd [5]: 1.4 L/kg
7.42	CCOc1ccc(Cc2cc([C@@H]3O[C@H](/C=N/NCc4ccccc4)[C@@H](O)[C@H](O)[C@H]3O)ccc2Cl)cc1	
7.04	CCOc1ccc(Cc2cc([C@@H]3O[C@H](/C=N/OC)[C@@H](O)[C@H](O)[C@H]3O)ccc2Cl)cc1	Vd [6]: 2.9 L/kg; half-life [7]: 2.5 h; Cmax [8]: 116 ng/mL; half-life [9]: 3 h; clearance [10]: 12.6 mL/min/kg; Tmax [11]: 1 h; AUC(0-inf) [12]: 540 ng·h/mL; bioavailability [13]: 40.5%; AUC(0-inf) [14]: 1320 ng·h/mL
7.19	CCOc1ccc(Cc2cc([C@@H]3O[C@H](/C=N/NC(=O)c4ccc(Cl)cc4)[C@@H](O)[C@H](O)[C@H]3O)ccc2Cl)cc1	
